# Structures can show the parent of a compound that is named as a salt. Where a SMILES comes first, the peptide text is derived from it. [ ]: non-standard residue; d: D form. AEEA = NCCOCCOCC(=O)O
# How the values were obtained:
# MRSA (strain 33564) [1] = assay: Time-kill kinetics; type: cell-based, methicillin-resistant Staphylococcus aureus; conditions: 1×10^7 CFU/mL, RPMI 1640 + 10% FBS, 37°C
# How it was run: (§1)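 Bacteria adjusted to 1×10^7 CFU/mL in RPMI 1640 with 10% FBS. Incubated at 37°C, 200 rpm. Sampled every 30 min from 0 to 360 min, serially diluted in saline, plated on Mueller-Hinton agar, counted after 24 h at 37°C. Plotted as log₁₀ CFU/mL versus time.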
# MRSA (strain 33564) [2] = assay: Membrane depolarization, DiSC3; type: cell-based, methicillin-resistant Staphylococcus aureus; conditions: 30 min observation
# How it was run: (§2)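 Cells grown in Mueller-Hinton broth to OD600 0.5, pelleted (3500 r/min, 5 min, 4°C), washed twice in 5 mM HEPES pH 7.4 with 20 mM glucose. Adjusted to OD600 0.05 and loaded 30 min at room temperature with DiSC₃(5) (2 µmol/L final). KCl added (100 mmol/L final). After baseline reading (ex 622/em 670 nm), test compound added at 1, 2, 4 or 8 µmol/L; read continuously for 30 min.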
# [3] = test system: K. pneumoniae (strain 9409); assay: Membrane depolarization, DiSC3; type: cell-based, Klebsiella pneumoniae; conditions: 30 min observation
# How it was run: as §2
# [4] = test system: K. pneumoniae (strain 9409); assay: Salt sensitivity assay; type: cell-based, Klebsiella pneumoniae
# How it was run: (§3)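 MICs determined in RPMI-1640 with 150 mM FeCl₃, CaCl₂, KCl, NaCl or MgCl₂ added; unsupplemented RPMI 1640 as control. Read after 18–24 h at 37°C. Three independent experiments, mean±SEM.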
# MRSA (strain 33564) [5] = assay: Salt sensitivity assay; type: cell-based, methicillin-resistant Staphylococcus aureus
# How it was run: as §3
# [6] = test system: HaCaT (human keratinocytes); assay: Cytotoxicity, CCK-8; type: cell-based; conditions: nearly all concentrations (2.5-80 μmol/L), 24 h
# [7] = test system: RAW264.7 (murine macrophages); assay: Cytotoxicity, CCK-8; type: cell-based; conditions: nearly all concentrations (2.5-80 μmol/L), 24 h
# [8] = test system: HEK293 (human embryonic kidney cells); assay: Cytotoxicity, CCK-8; type: cell-based; conditions: nearly all concentrations (2.5-80 μmol/L), 24 h
# [9] = In vivo toxicity, 5 day intraperitoneal dosing; set-up: species or system mouse (female CD-1); conditions: for serum urea: n = 4; for aspartate aminotransferase (AST): serum day 5, n = 4; for alanine aminotransferase (ALT): serum day 5, n = 4, mean
# How it was run: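 Test compound given intraperitoneally to mice over 5 days at 5 and 10 mg/kg; PBS control group. Serum ALT and AST measured in U/L.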
# In vivo pharmacokinetics = assay: In vivo pharmacokinetics; set-up: species or system mouse (female CD-1)
# How it was run: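 Plasma concentrations of test compound measured by HPLC over 8 h after dosing.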
# [10] = test system: K. pneumoniae (strain 9409); assay: Time-kill kinetics; type: cell-based, Klebsiella pneumoniae; conditions: TRPY 2 μmol/L; 1×10^7 CFU/mL, RPMI 1640 + 10% FBS, 37°C
# How it was run: as §1
# MRSA = assay: Agar spotting assay; type: cell-based, methicillin-resistant Staphylococcus aureus; conditions: bacterial spotting assay, Fig. 4B
# K. pneumoniae = assay: Agar spotting assay; type: cell-based, Klebsiella pneumoniae; conditions: bacterial spotting assay, Fig. 4B
# MRSA strain 33564 = assay: Membrane permeabilization, PI uptake; type: cell-based, methicillin-resistant Staphylococcus aureus; conditions: 0-32 μM, PI 10 μg/mL, 37°C 30 min
# [11] = test system: K. pneumoniae strain 9409; assay: Membrane permeabilization, PI uptake; type: cell-based, Klebsiella pneumoniae; conditions: 0-32 μM, PI 10 μg/mL, 37°C 30 min
# bacterial DNA = assay: DNA interaction, gel electrophoresis; type: binding; conditions: Fig. S5
# MRSA biofilm [12] = assay: Biofilm formation inhibition, crystal violet; type: cell-based, methicillin-resistant Staphylococcus aureus; conditions: TRPY 32 μmol/L, 24 h
# How it was run: (§4)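 Biofilms formed with test compound present (inhibition) or pre-formed then treated (eradication). Stained with 0.1% crystal violet; biofilm quantified by absorbance at 600 nm against untreated control.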
# K. pneumoniae biofilm [13] = assay: Biofilm formation inhibition, crystal violet; type: cell-based, Klebsiella pneumoniae; conditions: TRPY 32 μmol/L, 24 h
# How it was run: as §4
# MRSA biofilm [14] = assay: Eradication of preformed biofilm, crystal violet; type: cell-based, methicillin-resistant Staphylococcus aureus; conditions: TRPY 8 µmol/L, 24 h on 24 h biofilm
# How it was run: as §4
# K. pneumoniae biofilm [15] = assay: Eradication of preformed biofilm, crystal violet; type: cell-based, Klebsiella pneumoniae; conditions: TRPY 8 µmol/L, 24 h on 24 h biofilm
# How it was run: as §4
# MRSA persister cells = assay: Anti-persister activity; type: cell-based, methicillin-resistant Staphylococcus aureus; conditions: 8 μmol/L, 1 h 37°C; persisters from vancomycin 50× MIC 6 h
# How it was run: (§5)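 Exponential-phase cultures treated 6 h with 50× MIC colistin (K. pneumoniae) or vancomycin (MRSA). Survivors pelleted (4 000 r/min, 10 min, 4°C), washed twice in PBS and resuspended in Mueller-Hinton broth at about 1×10^7 CFU/mL. […] Serially diluted, plated on Mueller-Hinton agar, CFU counted.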
# [16] = test system: K. pneumoniae persister cells; assay: Anti-persister activity; type: cell-based, Klebsiella pneumoniae; conditions: 8× MIC, 1 h 37°C; persisters from colistin 50× MIC 6 h
# How it was run: as §5
# LPS = assay: BODIPY-TR-cadaverine displacement assay; type: binding; conditions: 0-64 μmol/L, LPS 50 μg/mL, 50 mmol/L Tris pH 7.4, 30 min 37°C
# K. pneumoniae R62 = assay: Acute K. pneumoniae pulmonary infection model; type: in vivo, mouse (female CD-1)
# MRSA 33564 [17] = assay: MRSA peritoneal infection model; type: in vivo, mouse (female CD-1); conditions: 10 mg/kg i.p.
# How it was run: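 Female CD-1 mice (8–10 weeks) were challenged intraperitoneally with MRSA (1×10^8 CFU/mL). At 2 h post-infection they received 10 mg/kg test compound or PBS vehicle intraperitoneally (n=6 per group). Liver and kidneys were collected at 24 h post-infection and fixed in formalin. H&E-stained sections were compared with those from healthy, infected and vehicle-treated mice.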
# E. coli LPS = assay: LPS-induced endotoxemia model; type: in vivo, mouse (female CD-1); conditions: 10 mg/kg i.p. 1 h after LPS 10 mg/kg, blood 6 h after LPS, n = 5
# How it was run: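 Female CD-1 mice (8–10 weeks) challenged intravenously with E. coli LPS 10 mg/kg. Test compound 10 mg/kg given intraperitoneally 1 h later (n=5); LPS-only controls. Blood drawn 6 h after LPS. Serum IL-6, MCP-1, TNF-α and IL-1β measured by ELISA. Mean±SEM; one-way ANOVA, Dunnett.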
# Dynamic light scattering = type: physicochemical; conditions: DLS, 500 μg/mL in PBS pH 7.4, 25°C, triplicate
# K. pneumoniae 9409 = assay: Bacterial aggregation; type: cell-based, Klebsiella pneumoniae; conditions: 10 to 80 μmol/L, 4 h 37°C, PBS
# MRSA 33564 [18] = assay: Bacterial aggregation; type: cell-based, methicillin-resistant Staphylococcus aureus; conditions: 10 to 80 μmol/L, 4 h 37°C, PBS
# [19] = test system: MRSA-infected RAW264.7 macrophages; assay: Intracellular antibacterial activity; type: cell-based; conditions: vancomycin 20 μmol/L, 2 h; MOI 10:1
# [20] = 150 mmol/L of each salt in RPMI-1640
# [21] = 5 mg/kg i.p. once daily for 5 days
# [22] = 10 mg/kg i.p. once daily for 5 days
# [23] = 5 and 10 mg/kg i.p. for 5 days vs PBS
# [24] = female, CD-1, mouse, plasma, iv, 5 mg/kg
# [25] = 2 mg/kg intranasal, 18 h post-treatment, n = 7
smiles,measurement,setting,value
"CNC(C)C1CCC(N)C(OC2C(N)CC(N)C(OC3OCC(C)(O)C(NC)C3O)C2O)O1 (stereo not shown) [Gentamicin, gentamicin sulfate]",time to eradicate all viable cells,MRSA (strain 33564) [1]; gentamicin 20 μmol/L,over 360 min
same,DiSC3(5) fluorescence (membrane potential),MRSA (strain 33564) [2],maintained baseline fluorescence
same,DiSC3(5) fluorescence (membrane potential),[3],maintained baseline fluorescence
CC[C@H](C)[C@H](NC(=O)[C@H](CCCCN)NC(=O)[C@H](Cc1c[nH]c2ccccc12)NC(=O)[C@H](Cc1c[nH]c2ccccc12)NC(=O)[C@H](CCCCN)NC(=O)[C@H](CCCCN)NC(=O)[C@H](CCCCN)NC(=O)[C@H](Cc1c[nH]c2ccccc12)NC(=O)[C@H](CCCCN)NC(=O)[C@H](CCCCN)NC(=O)[C@H](Cc1c[nH]c2ccccc12)NC(=O)[C@H](CCCCN)NC(=O)[C@H](CCCCN)NC(=O)[C@@H](NC(=O)[C@@H](NC(=O)[C@H](CCCCN)NC(=O)[C@@H](N)CCCNC(=N)N)[C@@H](C)CC)[C@@H](C)CC)C(=O)N[C@@H](Cc1c[nH]c2ccccc12)C(=O)N[C@@H](Cc1c[nH]c2ccccc12)C(=O)N[C@@H](CCCCN)C(=O)NCCOCCOCC(N)=O [TRPY] (H-RKIIKKWKKWKKKWWKIWWK[AEEA]-NH2; N-terminus and C-terminus assumed),"effect of KCl, NaCl, and CaCl2 on antimicrobial activity",[4]; [20],minimal interference with antimicrobial activity
same,MIC with FeCl3,"[4]; RPMI-1640 + 150 mmol/L FeCl3, 37°C 18-24 h, strain 9409",approximately 2.0 μmol/L
same,MIC with MgCl2,"[4]; RPMI-1640 + 150 mmol/L MgCl2, 37°C 18-24 h, strain 9409",approximately 2.0 μmol/L
same,"effect of KCl, NaCl, and CaCl2 on antimicrobial activity",MRSA (strain 33564) [5]; [20],minimal interference with antimicrobial activity
same,MIC with FeCl3,"MRSA (strain 33564) [5]; RPMI-1640 + 150 mmol/L FeCl3, 37°C 18-24 h, strain 33564",approximately 2.0 μmol/L
same,MIC with MgCl2,"MRSA (strain 33564) [5]; RPMI-1640 + 150 mmol/L MgCl2, 37°C 18-24 h, strain 33564",approximately 2.0 μmol/L
same,cell viability,[6],over 80%
same,cell viability,[7],over 80%
same,cell viability,[8],over 80%
same,serum urea,[9]; [21],11.2 ± 1.5 µmol/L
same,aspartate aminotransferase (AST),[9]; [21],102.7±6.6 U/L
same,alanine aminotransferase (ALT),[9]; [21],22.8±2.6 U/L
same,serum urea,[9]; [22],12.1 ± 1.2 µmol/L
same,aspartate aminotransferase (AST),[9]; [22],105.2±4.7 U/L
same,alanine aminotransferase (ALT),[9]; [22],23.4±3.2 U/L
same,kidney histopathology (H&E),[9]; 5 and 10 mg/kg i.p. for 5 days,normal glomerular and tubular architecture
same,liver histopathology (H&E),[9]; 5 and 10 mg/kg i.p. for 5 days,"no signs of necrosis, inflammation, or fatty degeneration"
same,alkaline phosphatases (ALP) levels,[9]; [23],comparable across treatment groups
same,body weight,[9]; [23],no significant differences between the TRPY-treated and control groups
same,level at 0.25 h,In vivo pharmacokinetics; [24],~15 µg/mL
same,level at 2 h,In vivo pharmacokinetics; [24],< 1 µg/mL
same,level at 8 h,In vivo pharmacokinetics; [24],~0.12 µg/mL
same,elimination profile,"In vivo pharmacokinetics; single i.v. 5 mg/kg, 8 h",biphasic elimination profile
same,time to eradicate all viable cells,MRSA (strain 33564) [1]; TRPY 2 μmol/L,≤ 60 min
same,time to eliminate all viable cells,[10],≤ 60 min
same,concentration giving complete growth inhibition,MRSA,≥ 1 µmol/L
same,concentration giving complete growth inhibition,K. pneumoniae,≥ 1 µmol/L
same,PI uptake (cytoplasmic membrane disruption),MRSA strain 33564,concentration-dependent increase in PI fluorescence
same,PI uptake (cytoplasmic membrane disruption),[11],concentration-dependent increase in PI fluorescence
same,concentration inducing degradation or binding to bacterial DNA,bacterial DNA,≥ 4 µmol/L
same,reduction of biofilm formation compared to control,MRSA biofilm [12],approximately 95%
same,reduction of biofilm formation compared to control,K. pneumoniae biofilm [13],approximately 95%
same,reduction of preformed biofilm,MRSA biofilm [14],over 40%
same,reduction of preformed biofilm,K. pneumoniae biofilm [15],over 40%
same,persister cells after treatment,MRSA persister cells,complete eradication
same,persister CFU/mL after treatment,[16],virtually undetectable levels
same,LPS binding (probe displacement),LPS,"strong, concentration-dependent binding to LPS"
same,lung histology (H&E),K. pneumoniae R62; 2 mg/kg intranasal,reduced inflammatory cell infiltration and preserved alveolar architecture
same,reduction of pulmonary bacterial burden vs control,"K. pneumoniae R62; 2 mg/kg intranasal 2 h post-infection, lungs 18 h post-treatment, n = 7",approximately 1 log
same,reduction in IL-1β vs control group,K. pneumoniae R62; [25],42.8%
same,reduction in IL-6 vs control group,K. pneumoniae R62; [25],39.2%
same,reduction in MCP-1 vs control group,K. pneumoniae R62; [25],58.4%
same,reduction in TNF-α vs control group,K. pneumoniae R62; [25],34.7%
same,liver and kidney histopathology in infected mice,MRSA 33564 [17],maintained normal tissue architecture in the liver and kidneys
same,reduction of serum IL-1β relative to LPS-only controls,E. coli LPS,52.3%
same,reduction of serum IL-6 relative to LPS-only controls,E. coli LPS,42.3%
same,reduction of serum MCP-1 relative to LPS-only controls,E. coli LPS,46.6%
same,reduction of serum TNF-α relative to LPS-only controls,E. coli LPS,39.5%
same,nanoparticle average size,Dynamic light scattering,approximately 160 nm
same,bacterial aggregation,K. pneumoniae 9409,dose-dependent formation of visible precipitates
same,bacterial aggregation,MRSA 33564 [18],dose-dependent formation of visible precipitates
"CN[C@H](CC(C)C)C(=O)N[C@H]1C(=O)N[C@@H](CC(N)=O)C(=O)N[C@H]2C(=O)N[C@H]3C(=O)N[C@H](C(=O)N[C@H](C(=O)O)c4cc(O)cc(O)c4-c4cc3ccc4O)[C@H](O)c3ccc(c(Cl)c3)Oc3cc2cc(c3O[C@@H]2O[C@H](CO)[C@@H](O)[C@H](O)[C@H]2O[C@H]2C[C@](C)(N)[C@H](O)[C@H](C)O2)Oc2ccc(cc2Cl)[C@H]1O [Vancomycin, vancomycin sulfate]",intracellular bacterial burden,[19],approximately 1.5×10^5 CFU/mL
